HTR2A ag – activates the mouse 5-HT2A serotonin receptor; P35363; AID 624169; 0.66% of 360,000 active; CHO-K1 mHTR2A beta-arrestin complementation, luminescence; percent of 30 µM serotonin response; activation, % at 7.6 µM;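 active = activation above a run cutoff, the mean activation of all tested compounds plus 3 SD, cut at about 14% in these data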;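 note: 0% = plate median of compound wells and 100% = 30 µM serotonin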
Target sequence (P35363 whole entry, looked up): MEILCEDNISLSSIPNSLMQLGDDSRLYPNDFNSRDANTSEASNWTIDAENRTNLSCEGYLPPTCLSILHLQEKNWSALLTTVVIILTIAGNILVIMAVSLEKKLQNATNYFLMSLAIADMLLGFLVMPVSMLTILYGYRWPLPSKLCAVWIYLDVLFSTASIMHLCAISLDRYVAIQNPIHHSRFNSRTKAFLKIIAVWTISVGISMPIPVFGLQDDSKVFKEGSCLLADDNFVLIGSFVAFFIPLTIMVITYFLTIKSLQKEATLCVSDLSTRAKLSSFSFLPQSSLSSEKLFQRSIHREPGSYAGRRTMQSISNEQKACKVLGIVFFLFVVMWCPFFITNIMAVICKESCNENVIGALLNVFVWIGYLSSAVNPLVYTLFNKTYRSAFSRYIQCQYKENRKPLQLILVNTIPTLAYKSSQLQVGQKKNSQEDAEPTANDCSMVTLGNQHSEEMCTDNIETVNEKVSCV
beta cell repl – induces beta-cell replication in MIN6 cells; proliferation, % at 10 µM; MIN6 cells proliferation, ATPlite luminescence, 48 h; cells starved in 0.2% serum; 100% = growth in 10% serum; AID 2380; 0.29% of 330,000 active;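 active = compounds whose signal lies at least 3.5 SD above the mean of all wells on their plate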;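 note: 0% = DMSO-treated cells in low-serum medium and 100% = 10% serum control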
Insulin prom up – MIN6 insulin promoter up-regulation | MIN6 insulin promoter-GFP reporter, high-content imaging; active compounds read high | 0.3% of 190,000 active | z-score at 5 µM | AID 1625;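 active = z-score above 3 at 5 µM with at least 500 cells counted in the well; inconclusive = wells under 500 cells, flagged as cytotoxic or low count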
SR-BI uptake up – enhances SR-BI lipid uptake from DiI-HDL; 0.096% of 320,000 active; CHO ldlA[mSR-BI] cells, DiI-HDL uptake fluorescence, 3 h; 100 = double the neutral-control signal; activation, % at 12.5 µM;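 active = mean replicate activation of at least 60% and every replicate at or above 60%; inconclusive = mean or all-replicate condition met, but not both; inactive = mean below 60% and not all replicates reaching 60%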;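 note: 0% = median plate neutral-control signal and 100% = twice that signal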
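system = CHO ldlA[mSR-BI] cells, LDL receptor-null, SR-BI overexpressing | medium = Ham's F12 with 0.5% BSA, HEPES 25 mM, pH 7.4 | probe or stimulus = DiI-HDL 10 µg/mL | compound dosing = single-point compound dose | incubation = compound exposure 3 h, 37 °C | technique = DiI fluorescence, bottom read | read-out = cell-associated DiI fluorescence as measure of HDL uptake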
SR-BI DiI inh – inhibitors of mouse SR-BI mediated HDL lipid uptake; inhibition, % at 12.5 µM; Q61009; AID 488896; 0.96% of 320,000 active; ldlA[mSR-BI] CHO cells, DiI-HDL uptake fluorescence, 3 h;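 active = mean replicate inhibition of at least 70% and a set share of replicates each scoring 70 or more; inconclusive = meets just one of the two criteria; inactive = fails both criteria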;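 note: 0% = median of neutral control wells and 100% = median of positive control wells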
Calb FLC – affects C. albicans growth with fluconazole. C. albicans CaCi-2 + fluconazole, Alamar Blue growth, 48 h. growth inhibition, % (concentration not given with the values). 0.57% of 300,000 active. AID 1979;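 active = growth inhibition above about 58% in most replicates, limit read from the data, passing the limit was not always enough; inconclusive = exactly half the replicates above a set limit; inactive = most replicates below a set limit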;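 note: all wells also contain fluconazole at 8 µg/ml as a sub-toxic cotreatment; 0% = median of DMSO wells and 100% = median of geldanamycin control wells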
Numbers without * were called inactive. Hits are enriched below; roughly 2.4% of the tested compounds scored in any of these assays.

CCn1nc([N+](=O)[O-])c(C(C#N)c2nc3ccccc3n2C)c(Cl)c1=O (configuration not stated) was read as HTR2A ag 1.7, beta cell repl 0.0, Insulin prom up -0.07, SR-BI uptake up 12.7, SR-BI DiI inh -12.7 and Calb FLC 8.7.
For O=C(CN1CCN(c2ccc(O)cc2)CC1)Nc1ccc2c(c1)OCCCO2 the results were HTR2A ag 0.6, beta cell repl -7.3, SR-BI uptake up -75.1 and SR-BI DiI inh 75.1*.
Screening CCCC(=O)Nc1nc(C)c(-c2csc(Nc3cc(OC)ccc3OC)n2)s1 returned HTR2A ag -5.5, beta cell repl -7.1, Insulin prom up -2.49, SR-BI uptake up -94.0, SR-BI DiI inh 94.0* and Calb FLC 6.6.
`O=C(/C=C/c1cc(Br)ccc1O)c1ccco1` gave HTR2A ag -4.6, beta cell repl -6.2, Insulin prom up inconclusive, SR-BI uptake up -0.5, SR-BI DiI inh 0.5 and Calb FLC 93.0*.
Screening COc1cccc2cc(-c3nnc(SCC(=O)Nc4nc(C)cs4)n3C)oc12 returned HTR2A ag 24.7*, beta cell repl -2.3, Insulin prom up 0.28, SR-BI uptake up 10.3, SR-BI DiI inh -10.3 and Calb FLC -9.5.
For COc1cc(NC(=O)c2ccc3c(c2)OCO3)c2ncccc2c1 the results were HTR2A ag 5.2, beta cell repl -1.4, SR-BI uptake up -78.0, SR-BI DiI inh 78.0* and Calb FLC 1.8.
For Cc1ccc(C2C(C#N)=C(N)N(c3ncn[nH]3)C3=C2C(=O)CC(C)(C)C3)cc1 (configuration not stated) the results were HTR2A ag 2.6, beta cell repl 0.0 and Calb FLC -4.3.
CC1=C(/C=C/C(C)=C/C=C/C(C)=C/C(=O)Nc2ccc(O)cc2)C(C)(C)CCC1 was read as HTR2A ag 5.0, beta cell repl -7.3, SR-BI uptake up -98.0 and SR-BI DiI inh 98.0*.
Screening N=C(N)c1ccc(/C=C/c2ccc(C(=N)N)cc2O)cc1 returned HTR2A ag -0.6, beta cell repl 1.7, Insulin prom up 0.5, SR-BI uptake up 26.5, SR-BI DiI inh -26.5 and Calb FLC 94.7*.
Screening COc1cc(CNCc2ccccc2)cc(Cl)c1OC returned HTR2A ag 4.4, beta cell repl -0.6, Insulin prom up 0.06 and Calb FLC -16.9.
For O=C(N[C@@H]1CC[C@@H](CCNC(=O)C2CCOCC2)O[C@@H]1CO)c1ccncc1 the results were HTR2A ag 2.0.
For CC(CNC(=O)c1cc(Cl)ccc1[N+](=O)[O-])NC(=O)c1cc(Cl)ccc1[N+](=O)[O-] (configuration not stated) the results were HTR2A ag -2.4, beta cell repl 1.2, Insulin prom up -0.02, SR-BI uptake up -29.2, SR-BI DiI inh 29.1 and Calb FLC 1.7.
Screening c1ccc2c(c1)CCN(c1ncnc3c1[nH]c1ccccc13)C2 returned HTR2A ag 1.1, beta cell repl -5.4, Insulin prom up inconclusive, SR-BI uptake up -4.5, SR-BI DiI inh 4.5 and Calb FLC 92.4*.
For CCSc1ccccc1C(=O)Nc1ccc([N+](=O)[O-])cc1OC the results were HTR2A ag -2.1, beta cell repl -1.5, Insulin prom up -0.13, SR-BI uptake up -83.7, SR-BI DiI inh 83.7* and Calb FLC -6.8.
`COc1ccc(NC(=O)c2sc3nc(-c4cccnc4)ccc3c2N)cc1OC` gave HTR2A ag 6.3, beta cell repl -1.3, Insulin prom up -0.43, SR-BI uptake up -73.6, SR-BI DiI inh 73.6* and Calb FLC 7.1.
O=C(Cn1cc([N+](=O)[O-])nc1[N+](=O)[O-])N1CCN(c2ccccc2)CC1 was read as HTR2A ag -2.1, beta cell repl -1.0, Insulin prom up 1.49, SR-BI uptake up 29.2, SR-BI DiI inh -29.2 and Calb FLC 9.4.
For COc1ccc(C2=CSC3=NNC4(CCCCC4)NN23)cc1 the results were HTR2A ag 4.1, beta cell repl -1.6, Insulin prom up -0.11, SR-BI uptake up -21.1, SR-BI DiI inh 21.1 and Calb FLC 111.9*.
Screening COC(=O)c1ccc2nc(-c3ccc(Cl)cc3)c(Cc3ccsc3)n2c1 returned HTR2A ag 5.1.
For COc1ccccc1NC(=O)CN1CCN(C(=O)c2ccco2)CC1 the results were HTR2A ag -2.2, beta cell repl -3.6, SR-BI uptake up -9.3, SR-BI DiI inh 9.3 and Calb FLC -6.7.
Screening O=S1(=O)C[C@@H](N2CCC(Cc3ccccc3)CC2)[C@H](COCc2ccccc2)N1 returned HTR2A ag -4.9.
`CCOC(=O)[C@@H](NC(=O)CC[C@H]1O[C@@H](n2ccc(=O)[nH]c2=O)[C@H](O)[C@@H]1O)C(C)C` gave HTR2A ag -0.9.
`O=C(Nc1cccc(NC(=O)c2ccc(Br)o2)n1)c1ccc(Br)o1` gave HTR2A ag -0.3, beta cell repl 0.4, Insulin prom up 0.95, SR-BI uptake up -67.2, SR-BI DiI inh 67.2 and Calb FLC 0.1.
Screening COc1cccc(NC(=O)c2cc(-c3ccc(C)o3)nc3ccccc23)c1 returned HTR2A ag -6.5, beta cell repl -3.5, SR-BI uptake up -77.4, SR-BI DiI inh 77.4* and Calb FLC -2.4.
`CNC(=O)C[C@@H]1C(=O)N(c2ccc(Br)cc2)CC1(C)C` gave HTR2A ag 2.1.
COc1cccc(C2C([N+](=O)[O-])=C(N)Oc3cc(C)oc(=O)c32)c1 (configuration not stated) was read as HTR2A ag 2.1, beta cell repl 5.1, Insulin prom up -0.64, SR-BI uptake up 8.6, SR-BI DiI inh -8.6 and Calb FLC -2.8.
Cn1c2ccsc2c2ncn(Cc3ccccc3F)c(=O)c21 was read as HTR2A ag 3.9, beta cell repl -1.0, SR-BI uptake up -7.1 and SR-BI DiI inh 7.1.
`CCN(CC)c1ccc(-c2nn3c(-c4n[nH]c5c4CCC5)nnc3s2)cc1` gave HTR2A ag 35.0*, beta cell repl -3.9, Insulin prom up -1, SR-BI uptake up -10.3, SR-BI DiI inh 10.3 and Calb FLC -10.8.
CC/C(C)=N/Nc1cccc([N+](=O)[O-])c1 was read as HTR2A ag -2.8, beta cell repl -2.8, Insulin prom up -0.34, SR-BI uptake up -11.9, SR-BI DiI inh 11.9 and Calb FLC 91.8*.
`CCC(=O)Nc1nnc(SCC(=O)NCc2ccc3c(c2)OCO3)s1` gave HTR2A ag 0.0, beta cell repl 3.1, SR-BI uptake up 5.7, SR-BI DiI inh -5.7 and Calb FLC 2.7.
